Sampled rows, rich in hits. Any-hit rate of the full collection: about 12%.
Lmaj promast: inhibitors of Leishmania major promastigote growth. inhibition, % at 10 µM. 9% of 200,000 active. AID 1063. Leishmania major promastigotes, resazurin fluorescence viability; in the data active = inhibition above about 50%;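 also: promastigotes grown with compound for 44 hours at 28 °C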
Dynein transport: dynein cargo transport inhibition; 0.47% of 220,000 active; z-score, hits read low; 3617.4 mouse cells, GR-EGFP nuclear translocation imaging; test concentration mostly 20 µM; stimulated with dexamethasone, 1 µM; stronger effect = lower value;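 active = plate z-score of nuclear minus cytoplasmic receptor signal below a set negative limit, without overly bright fluorescence or cell loss, cut at about -3.5 in these data, passing the limit was not always enough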;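 also: z-score of nuclear minus cytoplasmic ring GR-EGFP intensity difference per well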
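medium = tetracycline-free induction medium containing charcoal-stripped FBS | also added = 1.0 µM final dexamethasone stimulus | schedule = 48 h induction, 1 h compound, 30 min dex at 37 °C | technique = fixed, Hoechst-stained cells imaged at 10x for EGFP | measure = GR-EGFP nuclear translocation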
Autophagy HCS: alters autophagy in cells. MEF GFP-LC3 puncta imaging; test concentration mostly 10 µM. calls only at 10 µM (by protocol). 0.98% of 190,000 active;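 active = percentage of spot-positive cells more than 3 SD above its plate mean, without a fluorescence outlier flag or 80% toxicity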
CHOP inhibitor: blocks CHOP induction under ER stress; CHO-K1 CHOP-promoter luciferase, tunicamycin-induced, 15-18 h; inhibition, % at 10 µM; 3.8% of 220,000 active; AID 2732;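 active = compounds that reduced the stress-induced luciferase reporter signal by more than about 70% of percent inhibition, limit read from the data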
b-catenin transl: beta-catenin nuclear translocation modulation | HeLa beta-catenin nuclear translocation, immunofluorescence imaging | nuclear translocation activity, % at 5 µM | 0.3% of 190,000 active;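 active = nuclear translocation activity above 50% at 5 µM, with a well cell count of 50 or more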;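 also: per-cell ratio of nuclear to cytoplasmic median beta-catenin stain intensity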
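Technique: fluorescence imaging of beta-catenin antibody stain plus DAPI / Material: human HeLa cell line / Incubation: compound treatment 24 h, 37°C, 5% CO2 / Read-out basis: % activation of per-cell nuclear versus cytoplasmic median beta-catenin signal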
MT stabilize HCS: stabilizes microtubules in HeLa cells | HeLa tubulin immunostaining HCS, 24 h; share of cells brighter than vehicle mean+2SD | % tubulin-high responders, % at 10 µM | 0.83% of 200,000 active;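 active = plate Z-score above 3 for both tubulin-high and condensed-nucleus cell shares, with cell loss under 80%, at 10 µM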;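 also: anti alpha tubulin signal scored within the nucleus-defined area of each cell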
A number is an active result; i = inactive; nt = no result given; + = active, no number.

SMILES | Lmaj promast | Dynein transport | Autophagy HCS | CHOP inhibitor | b-catenin transl | MT stabilize HCS
O=C1NC(=O)C2(Cc3c(nc4ccccn4c3=O)N3CCCCCC32)C(=O)N1Cc1ccccc1 (stereo unspecified) | 97 | i | i | i | i | i
C[Se]C[C@H](N)C(=O)O | nt | nt | nt | i | nt | nt
COc1cc(CNCCc2ccc3c(c2)OCO3)cc(OC)c1OC | i | i | i | i | i | i
O=C(c1ccccc1F)c1cn(Cc2ccc(F)cc2)c2ccccc12 | i | i | i | i | i | i
COc1cc(/C=C(/C)[N+](=O)[O-])ccc1OCc1ccccc1Cl | 100.2 | i | i | 105.5 | i | i
CN1CCN(c2ccc(C(F)(F)F)cc2N)CC1 | i | i | i | i | i | i
CCOc1ccc2oc(C(=O)NN3C(C)CCCC3C)c(C)c2c1 (stereo unspecified) | i | i | i | i | i | i
CCCCc1nc(N2CCNCC2)c(C#N)c2c1CSC(C)(C)C2 | 97 | i | i | i | i | i
CN(N=O)c1ccc(O)c(O)c1 | nt | nt | nt | i | nt | nt
C/C1=C\[C@@H](C)C/C=C/[C@H]2[C@@H]3O[C@]3(C)[C@@H](C)[C@H]3[C@H](Cc4c[nH]c5ccccc45)NC(=O)[C@]32C(=O)/C=C/C(=O)[C@@H]1O | i | i | i | 105 | i | i
CN1Cc2cccnc2N(C)Cc2cc(Cl)ccc21 | i | i | i | i | i | i
O=c1c2ccccc2nc(SCC2CCCCO2)n1-c1ccccc1 (stereo unspecified) | 76 | i | i | i | nt | i
CCN(CC)P(c1n(C)cc[n+]1C)N(CC)CC | i | i | i | i | i | i
O[C@@H]1CCCC[C@H]1N1CCC(c2ccccc2)CC1 | 64.7 | i | i | i | i | i
CCN(CC)CCNC(=O)c1c(O)c2ccccc2n(Cc2ccccc2)c1=O | 89.5 | i | i | i | i | i
OC(COCc1ccc(Cl)cc1)CN1CC=C(c2ccccc2)CC1 (stereo unspecified) | 88.0 | i | i | i | i | i
C=CCSc1nc2c(c(-c3ccsc3)c1C#N)CN(C)CC2 | nt | i | nt | i | i | nt
C=CCN1C(=O)NC(=O)/C(=C/c2cc3c4c(c2)CCCN4CCC3)C1=O | 93 | i | i | i | i | i
CCCNC(=O)c1c(N)n(CC2CCCO2)c2nc3ccccc3nc12 (stereo unspecified) | i | i | i | i | i | i
O=c1[nH]c(=S)n(C2CC2)c(O)c1C=NCC1CCCO1 (stereo unspecified) | nt | i | nt | i | i | nt
CCCCn1c(N)c(C(=O)OCC2CCCO2)c2nc3ccccc3nc21 (stereo unspecified) | 99.8 | i | i | i | i | i
CC(=O)Nc1ccc(OC(=O)N2CCCCC2)cc1 | i | i | i | i | i | i
CC(C)CCOC(=O)c1c(N)n(CC2CCCO2)c2nc3ccccc3nc12 (stereo unspecified) | 100 | i | i | i | nt | i
CN1C(=O)/C(=C/c2cccn2-c2ccc3ccccc3c2)C(=O)NC1=S | 100 | i | i | i | i | i
CC(C)OC(=O)c1c(N)n(CC2CCCO2)c2nc3ccccc3nc12 (stereo unspecified) | 52 | i | i | i | i | i
SMILES | Lmaj promast | Dynein transport | Autophagy HCS | CHOP inhibitor | b-catenin transl | MT stabilize HCS
CCCCn1c(NS(=O)(=O)c2ccc(C)cc2)c(C(=O)OCC)c2nc3ccccc3nc21 | i | i | i | i | i | i
N[C@H](CCCCCP(=O)(O)O)C(=O)O | nt | nt | nt | i | nt | nt
CP(=O)(Nc1ccc(Cl)cc1)c1nc2c(s1)CCCC2 (stereo unspecified) | nt | i | nt | i | i | nt
COc1cc(/C=C/C(=O)c2c(O)n(CCc3ccccc3)c(=O)[nH]c2=O)ccc1O | 89 | i | i | i | i | i
CCCCn1c(NC(=O)c2ccco2)c(C(=O)OCC)c2nc3ccccc3nc21 | 75.8 | i | i | i | i | i
COc1cccc(OC)c1C1=NCC(=O)Nc2c1oc1ccc(Br)cc21 | i | i | + | nt | i | 13.5
COc1ccc(-c2cc(=Nc3ccccc3)c3cc(C)ccc3o2)cc1 | i | i | i | i | i | i
NC1=NC(=O)C(c2ccccc2)O1 (stereo unspecified) | nt | nt | nt | i | i | nt
COc1ccc(-c2cc(=NCCC(=O)O)c3cc(C)ccc3o2)cc1 | 62 | i | i | i | i | i
C#CCN1CCN(c2cccc(C(F)(F)F)c2)CC1 | i | i | i | i | i | i
O=C(c1ccccc1F)c1cn(Cc2ccccc2)c2ccccc12 | 54 | i | i | i | i | i
CC(C)CCn1c(=O)c(C(=O)Nc2ccccc2S(N)(=O)=O)c(O)c2ccccc21 | 99.7 | i | i | 92.1 | i | i
CC(C)N1CCN(c2ccc(O)cc2)CC1 | 55.8 | i | i | i | i | i
CC1=C(/C=C/c2ccccc2)CCN(C)C1 | 99 | i | i | i | i | i
COc1ccc(OCC(=O)N2CCN(C(C)C)CC2)cc1 | i | i | i | i | i | i
Cc1ccc(N2CCN(CCc3ccccc3)CC2)cc1 | 84 | i | i | i | i | i
Cc1ccc(CN2C3CCCC2CC(NC(=O)Nc2cccc(F)c2)C3)cc1 (stereo unspecified) | 96 | i | + | i | i | i
CC1(C(O)(C#CCN2CCCCC2)c2ccccc2)CCCC1 (stereo unspecified) | i | i | i | i | i | i
O=C(Oc1ccc([N+](=O)[O-])cc1)N1CCC(N2CCCCC2)CC1 | 93 | i | i | i | i | i
Cc1cc(C=C2C(=O)N(C)C(=S)N(C)C2=O)c(C)n1-c1ccncc1 | nt | i | nt | i | i | nt
Cc1cc(C)cc(N2C(=O)NC(=O)/C(=C\c3cccn3-c3ccccc3)C2=O)c1 | i | i | i | i | i | i
CC(C)C(=O)c1cn(Cc2ccccc2C#N)c2ccccc12 | i | i | i | 77.4 | nt | i
CSc1nc(N2CCN(C)CC2)c2ccccc2n1 | i | i | i | i | i | i
CC1(C)CC(CCNCc2ccc3c(c2)OCO3)(Cc2ccccc2)CCO1 (stereo unspecified) | 89 | i | i | i | i | nt
O=C(c1cc(F)ccc1F)C1CCCN(CCCc2ccccc2)C1 (stereo unspecified) | 82 | i | i | i | i | i
COCCNCCOc1ccc(C(C)(C)c2ccccc2)cc1 | 98 | i | i | i | i | i
CCC(C)C1N=C(c2ccccc2)c2cc(Cl)ccc2N(CC(=O)NCc2ccco2)C1=O (stereo unspecified) | i | i | i | 88 | nt | i
Cc1cc(C)cc(N2C(=O)NC(=O)/C(=C\c3cccn3-c3ccc(Cl)cc3)C2=O)c1 | 92 | i | i | i | i | i

Bioassay records from PubChem.
